This note sets out measurements from paper PMC2118398 (The Journal of Experimental Medicine, 2006).

The subject of assay [1] is human lung carcinoma A549. Put plainly: A549 human lung carcinoma xenograft model. The settings on record: 2 mg/kg intraperitoneally every 2 d; vs vehicle control, P < 0.005. In kind it is in vivo, mouse. Background: A xenograft is tissue or cells of one species grown in another, often human tumour cells in immunodeficient mice.
Assay [2] addresses CXCR7 on mouse B cell lymphoma BCL1 (Mus musculus, UniProt P56485). Put plainly: 125I SDF-1 binding profile on BCL1 cells. The settings on record: Fig. 3 B; 100 nM chemokine, 10 μM small molecules. In outline: (§1)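 Intact cells bound 125I SDF-1 with or without 100 nM unlabelled chemokine, 10 μM CXCR7 antagonist or 10 μM CXCR4 antagonist. Cell-bound radioactivity was counted in a γ counter. CXCR7 binding was taken as binding displaced by unlabelled ligand or the CXCR7 antagonist but not by the CXCR4 antagonist.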

Assay [3] concerns the target CXCR7 (SDF-1 binding site on fetal liver cells) (Mus musculus, UniProt P56485). The following applies: 125I SDF-1.
The test system of assay [4] is MCF-7 cells. Put plainly: Calcium mobilization in MCF-7 cells. The settings on record: agonist response. The class given is cell-based, human. In outline:
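Cells were loaded with the ratiometric dye Indo-1 and stimulated with 10 nM SDF-1α. The intracellular calcium trace was recorded around ligand addition. The analysis was reproduced in at least 10 independent studies.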
For orientation: Calcium flux is commonly read through the fluorescence of an indicator in the cells.

The target of a further assay is human CXCR7 (RDC1) (Homo sapiens, UniProt P25106). Put plainly: Radioligand. In kind it is binding.
In assay [5] the target is CXCR7 on human cervical carcinoma HeLa cells (Homo sapiens, UniProt P25106). Put plainly: 125I SDF-1 binding profile on HeLa cells. The settings on record: Fig. 3 B; 100 nM chemokine, 10 μM small molecules. A digest of the protocol: as §1
Assay [6] has as its system MCF-7 cells. Put plainly: Cell migration of MCF-7 cells. The class given is cell-based, human. The following applies: agonist response. In outline: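 Cells in HBSS with Ca2+, Mg2+ and 0.1% BSA were placed above a filter (3 or 5 μm pores, chosen by cell size) in a 96-well microchamber, with chemokine below. After 90 min at 37°C in humidified air, the filter was removed. Cells in the lower chamber were quantified with CyQuant fluorescence at 540 nm.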

The target in assay [7] is CXCR7 (SDF-1 binding site on MCF-7 cells) (Homo sapiens, UniProt P25106). Put plainly: Radioligand.
The target in another assay is CXCR4 (CEM-NKr cells) (Homo sapiens, UniProt P61073). Put plainly: 125I SDF-1 competition binding to CEM-NKr cells. A digest of the protocol: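 Whole CEM-NKr cells were incubated with 125I SDF-1 in the presence of unlabeled SDF-1α, a CXCR4 antagonist, or a CXCR7 antagonist as competitors. Cell-bound radioactivity was counted in a γ counter.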
The subject of assay [8] is CEM-NKr cells. Put plainly: Calcium mobilization in CEM-NKr cells. The following applies: unpublished data. The class given is cell-based, human. In outline: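 Cells were loaded with the ratiometric intracellular dye Indo-1, and the calcium response was recorded on addition of SDF-1α.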
The subject of assay [9] is CEM-NKr cells. Put plainly: Cell migration of CEM-NKr cells. In kind it is cell-based, human. The settings on record: unpublished data. A digest of the protocol:
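Cells in chemotaxis buffer (HBSS with Ca2+, Mg2+, 0.1% BSA) were placed above a 3 or 5 μm pore filter, sized to the cells, with chemokine in the lower chamber. After 90 min at 37°C, filters were removed, CyQuant was added to the lower chamber, and migrated cells were read at 540 nm.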

Chain of CXCR7 (SDF-1 binding site on MCF-7 cells) (P25106 whole entry): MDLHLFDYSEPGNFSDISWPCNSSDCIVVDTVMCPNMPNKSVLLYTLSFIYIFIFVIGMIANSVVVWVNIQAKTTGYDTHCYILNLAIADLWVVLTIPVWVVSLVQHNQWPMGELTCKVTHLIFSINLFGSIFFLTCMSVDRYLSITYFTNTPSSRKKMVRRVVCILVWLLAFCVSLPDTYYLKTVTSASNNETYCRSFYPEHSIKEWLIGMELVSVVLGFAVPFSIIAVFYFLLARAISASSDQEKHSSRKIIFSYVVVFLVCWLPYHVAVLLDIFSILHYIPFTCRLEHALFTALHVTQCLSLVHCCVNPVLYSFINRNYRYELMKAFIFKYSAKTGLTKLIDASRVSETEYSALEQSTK
Chain of human CXCR7 (RDC1) (P25106 whole entry): as above
Chain of CXCR7 on human cervical carcinoma HeLa cells (P25106 whole entry): as above
Chain of CXCR7 (SDF-1 binding site on fetal liver cells) (P56485 whole entry): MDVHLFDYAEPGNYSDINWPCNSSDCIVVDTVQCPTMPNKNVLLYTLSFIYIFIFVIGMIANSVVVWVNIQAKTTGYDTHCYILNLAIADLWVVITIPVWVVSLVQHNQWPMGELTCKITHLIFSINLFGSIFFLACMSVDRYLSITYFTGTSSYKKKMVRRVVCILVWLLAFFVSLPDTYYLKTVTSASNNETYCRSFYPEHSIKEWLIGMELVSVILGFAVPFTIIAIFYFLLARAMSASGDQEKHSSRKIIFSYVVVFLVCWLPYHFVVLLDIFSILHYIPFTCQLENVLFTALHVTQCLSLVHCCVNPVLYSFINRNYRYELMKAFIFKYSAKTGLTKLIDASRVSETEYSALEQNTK
Chain of CXCR7 on mouse B cell lymphoma BCL1 (P56485 whole entry): as above
Chain of CXCR4 (CEM-NKr cells) (P61073 whole entry): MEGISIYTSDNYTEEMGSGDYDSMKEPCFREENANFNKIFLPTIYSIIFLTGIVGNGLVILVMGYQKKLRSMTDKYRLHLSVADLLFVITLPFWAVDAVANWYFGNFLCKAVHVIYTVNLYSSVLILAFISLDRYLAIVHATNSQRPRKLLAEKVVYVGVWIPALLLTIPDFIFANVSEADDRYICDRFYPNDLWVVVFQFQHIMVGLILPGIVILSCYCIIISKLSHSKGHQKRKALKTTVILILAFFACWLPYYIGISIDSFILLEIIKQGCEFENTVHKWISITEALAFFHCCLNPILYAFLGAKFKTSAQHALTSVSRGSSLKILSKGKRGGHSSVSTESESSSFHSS

With `N[C@@H](Cc1ccc(N(CCCl)CCCl)cc1)C(=O)O` [Melphalan], the “tumor volume at 49 d, A549 model (positive control)” value in assay [1] is reported as “reduced tumor volume”.

For “I-TAC: CXC chemokine interferon-inducible T cell α chemoattractant, also known as CXCL11”, the “inhibition of 125I SDF-1 binding to BCL1 cells” value in assay [2] is on record as “inhibited”. The “inhibition of the SDF-1 binding site of E13 embryos of CXCR4-/- mice” value in assay [3] was “inhibited”. The “chemokine-induced calcium mobilization in MCF-7 cells” value in the assay with MCF-7 cells [4] was “failed to induce”. For the same molecule, the “inhibition of 125I SDF-1 binding to RDC1 (CXCR7) transfectants (in words)” value with human CXCR7 (RDC1) was “blocked”. For the same molecule, the “inhibition of 125I SDF-1 binding to HeLa cells” value in assay [5] was “inhibited”. Moreover, the “chemokine-induced migration of MCF-7 cells” value with MCF-7 cells [6] is recorded as “failed to induce”. Besides, the “inhibition of 125I SDF-1 binding to MCF-7 cells (in words)” value in assay [7] is listed as “strongly displaced”.

Turning to “IP10: chemokine IP10 (CXCL10), thought to bind only CXCR3”, in [7], the “inhibition of 125I I-TAC binding to MCF-7 cells (in words)” value is listed as “no inhibitory effect” and the “inhibition of 125I SDF-1 binding to MCF-7 cells (in words)” value was “no inhibitory effect”.

Take `c1cc(CN2CCCNCCNCCCNCC2)ccc1CN1CCCNCCNCCCNCC1` [AMD3100]: the “inhibition of 125I SDF-1 binding to CEM-NKr cells (in words)” value at CXCR4 (CEM-NKr cells) was “inhibited binding”. Further, the “inhibition of SDF-1-induced calcium mobilization in CEM-NKr cells” value in the assay with CEM-NKr cells [8] is listed as “inhibited all functions”. The “inhibition of 125I SDF-1 binding to MCF-7 cells (in words)” value in [7] was “not to MCF-7 cells”. For the same molecule, the “inhibition of SDF-1-induced cell migration of CEM-NKr cells” value in the assay with CEM-NKr cells [9] is reported as “inhibited all functions”.

In the case of “Mig: chemokine Mig (CXCL9), thought to bind only CXCR3”, in assay [7], the “inhibition of 125I I-TAC binding to MCF-7 cells (in words)” value is “no inhibitory effect” and the “inhibition of 125I SDF-1 binding to MCF-7 cells (in words)” value was “no inhibitory effect”.
